Screens from PubChem.
Hits are enriched below; roughly 3.3% of the tested compounds scored in any of these assays.
PMI activator = increases human mannose-6-phosphate isomerase activity | 190,000 tested, 0.005% active | activation factor at 20 µM | purified human PMI, coupled resazurin fluorescence, 20 min; active compounds read high; 1 = vehicle control, 0 substrate-free wells | P34949;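 active = activation factor of 2 or more at 20 µM, relative to plate controls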
ROMK primary = modulators of human ROMK potassium channel | P48048 | 130,000 tested, 2% active | B-score at 10 µM | AID 1918 | Tet-inducible ROMK, thallium flux fluorescence; actives lie on both sides;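 active = signal ratio slope over the read window, or its plate-corrected B-score, at least 3 SD from the plate mean, either direction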;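 note: B-score of the F/F0 ratio slope over 7 to 12 s after thallium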
Cl transport mod = KCC2 (human) Cl- transport modulation | KCC2 cells, thallium flux FluoZin-2 fluorescence | Q9H2X9 | 190,000 tested, 2.2% active | AID 1456 | B-score of Tl+ flux slope (higher = more flux/activation; lower = inhibition) at 10 µM;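 active = thallium flux slope and its plate-corrected score both differing from the plate sample mean at a set confidence after two filtering rounds, in either direction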;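 note: slope of fluorescence scaled to starting intensity during 10 to 20 s after thallium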
ABCB1 inh = blocks JC-1 efflux by human ABCB1 transporter. inhibition, % at 6.6 µM. CCRF-Adr cells, flow cytometry. 190,000 tested, 0.067% active. P08183; in the data active = inhibition above about 40%;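 note: 0% = vehicle and 100% = reference inhibitor; higher value means more JC-1 retained so stronger ABCB1 efflux block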
PMI act hi M6P = activators of human phosphomannose isomerase at near-saturating mannose 6-phosphate. coupled PMI enzyme assay, resazurin fluorescence, 20 min; active compounds read high; 1 = untreated enzyme, 0 = substrate-free blank. activation factor at 20 µM. 190,000 tested, 0.34% active. AID 1216;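 active = activation factor of 2 or more at 20 µM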
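assay system = human phosphomannose isomerase with PGI, G6PDH, diaphorase coupling enzymes | quantity = 15 ng/mL PMI | incubation = enzyme reaction with compound 20 min at room temperature | medium = HEPES pH 7.4 buffer with MgCl2 and Tween-20 | compound dosing = one concentration, 20 µM, in 1% DMSO | measured by = Diaphorase-driven resazurin-to-resorufin fluorescence, excitation 544, emission 590 nm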
ABCG2 inh = inhibitors of human ABCG2 transporter, ABCB1 counter-screen; Q9UNQ0; IgMXP3 cells, JC-1 efflux, flow cytometry; inhibition, % at 6.6 µM; 190,000 tested, 0.1% active; AID 1325;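 active = inhibition above 80%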;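 note: 0% = DMSO and 100% = nicardipine control wells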
Target sequence (Q9UNQ0 whole entry, looked up): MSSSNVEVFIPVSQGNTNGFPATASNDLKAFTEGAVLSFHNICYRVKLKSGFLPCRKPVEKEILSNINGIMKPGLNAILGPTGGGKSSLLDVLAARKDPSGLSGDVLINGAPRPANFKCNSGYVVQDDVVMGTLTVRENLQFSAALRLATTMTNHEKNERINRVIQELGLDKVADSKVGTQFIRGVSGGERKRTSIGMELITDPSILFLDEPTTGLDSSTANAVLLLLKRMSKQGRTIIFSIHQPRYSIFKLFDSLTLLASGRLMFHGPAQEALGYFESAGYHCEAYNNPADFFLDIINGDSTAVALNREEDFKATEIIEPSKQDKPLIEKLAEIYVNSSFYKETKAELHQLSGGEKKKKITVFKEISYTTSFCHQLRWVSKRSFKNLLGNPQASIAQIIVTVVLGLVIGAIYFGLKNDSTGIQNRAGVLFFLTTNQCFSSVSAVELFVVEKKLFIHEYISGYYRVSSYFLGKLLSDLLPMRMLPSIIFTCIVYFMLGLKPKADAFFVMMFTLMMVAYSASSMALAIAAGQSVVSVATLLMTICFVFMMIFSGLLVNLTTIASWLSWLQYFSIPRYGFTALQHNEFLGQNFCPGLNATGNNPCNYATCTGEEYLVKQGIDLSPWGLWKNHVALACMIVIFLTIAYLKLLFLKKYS
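material = IgMXP3 (ABCG2) plus far-red-tagged CCRF-Adr (ABCB1) cells | amount = 3 million cells/mL, equal mix of both lines | also added = JC-1 transporter substrate | dosing = one concentration, 6.6 µM final | schedule = 10 min at 25 °C | measured by = flow cytometric JC-1 green MFI at 530 nm | read-out basis = percent efflux inhibition, scaled nicardipine 100% to DMSO 0%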
KCC2 sec1 = confirmation of human KCC2 transport modulators; shares compounds with Cl transport mod; HEK293-KCC2, thallium flux, FluoZin2 fluorescence; active compounds read high; normalised thallium flux (F/F0 slope) at 10 µM; 3,700 tested, 15% active;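 active = thallium flux slope above the same plate's solvent-only control mean plus 3 SD; inconclusive = the two replicate wells disagree; inactive = no significant difference from solvent-only control wells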
KCC2 bumet counter = thallium flux despite bumetanide block in KCC2 cells, secondary assay 3; shares compounds with Cl transport mod; HEK293-KCC2 + bumetanide/ouabain, thallium flux FluoZin2; active compounds read high; normalized thallium flux at 10 µM; 3,700 tested, 49% active; AID 1714;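 active = thallium entry rate above the same plate's blocked-transporter control wells by more than 3 SD; inconclusive = the two repeat wells disagree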;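 note: raw slope of fluorescence over initial fluorescence between 10 and 20 s after thallium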
KCC2 sec2 = confirmation of human KCC2 transport modulators; shares compounds with Cl transport mod; normalized thallium flux at 10 µM; 3,700 tested, 23% active; AID 1715; HEK293-KCC2, thallium flux FluoZin2 fluorescence; actives lie on both sides; F/F0 rise rate, 10–20 s post-thallium;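 active = thallium flux slope more than 3 SD above or below the plate's solvent-only control mean, mostly below; inconclusive = the two repeat wells disagreed; inactive = no significant shift from solvent-only controls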;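 note: raw slope with 0.1% DMSO as baseline and bumetanide as block control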
HEK counter1 = parental HEK flux effect, counter-screen | 3,700 tested, 46% active | AID 1716 | HEK293 parental cells, thallium flux FluoZin2, ouabain; baseline-ratio fluorescence slope, 10–20 s after thallium | shares compounds with Cl transport mod | thallium flux rate (normalised fluorescence) at 10 µM;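 active = thallium flux rate significantly above the same plate's solvent-only control wells, beyond their mean plus 3 SD; inconclusive = the two replicate wells gave conflicting results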
KCC2 retest ouab = confirmation of human KCC2 modulators with ouabain; shares compounds with Cl transport mod; HEK293-KCC2, thallium flux FluoZin2 fluorescence; bidirectional: low = inhibitor, high = activator; raw Tl+ flux slope (below DMSO = inhibition, above = activation) at 10 µM; 3,700 tested, 48% active;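 active = thallium flux slope beyond 3 SD from same-plate DMSO control mean in most replicates, usually higher, sometimes lower; inconclusive = repeat tests gave conflicting results; inactive = no significant difference from controls in most replicates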;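 note: slope of initial-normalized fluorescence between seconds 10 and 20 after thallium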
HEK293 Tl flux2 = counter-screen for KCC2 modulators: effect in parental HEK293 cells | shares compounds with Cl transport mod | thallium flux slope at 10 µM | AID 1718 | 3,700 tested, 33% active | thallium flux FluoZin-2 fluorescence slope;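 active = thallium flux slope above the same plate's solvent-control mean plus 3 SD in both duplicate wells; inconclusive = duplicate wells that disagreed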;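 note: run without ouabain in cells lacking the KCC2 cotransporter; slope of fluorescence scaled to its starting value between 10 and 20 s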
An asterisk follows results filed as active.

Screening CC(C)(C)c1cc(C(=O)NNC(=O)c2ccc(Cl)cc2)no1 returned Cl transport mod 94*, KCC2 sec1 0.037*, KCC2 bumet counter 0.1*, KCC2 sec2 0.05*, HEK counter1 0.057*, KCC2 retest ouab inconclusive and HEK293 Tl flux2 0.026*.
`COc1cccc(-c2nc(CS(=O)(=O)CC(=O)NCc3ccccc3)c(C)o2)c1` gave PMI activator 0.9, Cl transport mod -4.1*, ABCB1 inh 1, PMI act hi M6P 1, ABCG2 inh 2, KCC2 sec1 0.0087, KCC2 bumet counter 0.0058, KCC2 sec2 0.037, HEK counter1 0.0045, KCC2 retest ouab inconclusive and HEK293 Tl flux2 0.012.
For Cc1ccc(S(=O)(=O)N/N=c2\oc3ccccc3cc2C(=O)Nc2cccc(C)c2)cc1 the results were PMI activator 1, Cl transport mod 1.3, ABCB1 inh -1, PMI act hi M6P 0.9 and ABCG2 inh -10.
`Cc1cnc(NC(=O)CSc2nnc(Cc3ccccc3)o2)s1` gave PMI activator 0.9, Cl transport mod -4.4*, ABCB1 inh 0, PMI act hi M6P 0.9, ABCG2 inh 3, KCC2 sec1 0.0074, KCC2 bumet counter 0.0051, KCC2 sec2 0.021*, HEK counter1 0.0081, KCC2 retest ouab inconclusive and HEK293 Tl flux2 0.011.
Screening NCCCCCc1nnc(SCc2ccc(Cl)c(Cl)c2)o1 returned PMI activator 1, Cl transport mod 0.47, ABCB1 inh 1, PMI act hi M6P 0.9 and ABCG2 inh 2.
For O=[N+]([O-])c1cccc(N/N=C/c2cccc3ccccc23)c1 the results were PMI activator 1.1, Cl transport mod 1.9, ABCB1 inh -1, PMI act hi M6P 1 and ABCG2 inh -3.
Screening CN1/C(=C\C=N\O)C(C)(C)c2ccccc21 returned PMI activator 1.3, ROMK primary 0.99, Cl transport mod -0.16, ABCB1 inh 0, PMI act hi M6P 1 and ABCG2 inh 2.
Screening O=C(NCc1ccncc1)c1ccc(Br)cc1 returned PMI activator 1, Cl transport mod 0.57, ABCB1 inh 1, PMI act hi M6P 1 and ABCG2 inh 2.
`NS(=O)(=O)c1cccnc1Nc1c(Cl)cccc1Cl` gave PMI activator 0.9, Cl transport mod -0.0019, ABCB1 inh 0, PMI act hi M6P 1 and ABCG2 inh 1.
Screening O=C(CSc1nnc(-c2cnccn2)n1Cc1ccco1)c1ccc2ccccc2c1 returned PMI activator 1, ROMK primary -0.19, ABCB1 inh 1, PMI act hi M6P 1.1, ABCG2 inh 12, KCC2 sec1 0.015, KCC2 bumet counter 0.0046, KCC2 sec2 inconclusive, HEK counter1 inconclusive, KCC2 retest ouab 0.013* and HEK293 Tl flux2 0.0092.
Cc1ccc(CN2CCNC(=O)C2CC(=O)NCCCn2ncc3ccccc32)o1 (centres undefined) was read as PMI activator 0.9, ROMK primary 0.055, Cl transport mod 0.071, ABCB1 inh 1, PMI act hi M6P 1 and ABCG2 inh 1.
For COc1cc2c(cc1OC)CN(CC(=O)Nc1ccc(Cl)c(S(=O)(=O)N(C)C)c1)CC2 the results were PMI activator 1.1, ROMK primary 0.19, Cl transport mod 0.42, ABCB1 inh 1, PMI act hi M6P 1.1 and ABCG2 inh 2.
Screening O=C(CCSCCc1ccccn1)Nc1ccc(Cc2ccncc2)cc1 returned PMI activator 1.1, ROMK primary -0.93, Cl transport mod -3.4*, ABCB1 inh 1, PMI act hi M6P 1.1, ABCG2 inh 6, KCC2 sec1 0.0069, KCC2 bumet counter 0.0044, KCC2 sec2 inconclusive, HEK counter1 0.0073, KCC2 retest ouab 0.018 and HEK293 Tl flux2 0.011.
C[C@@H]1NC(=O)[C@H](CCCN=C(N)N)NC(=O)c2cc([N+](=O)[O-])cc(I)c2OCC[C@@H](C(=O)NC(CC(=O)O)C(N)=O)NC1=O (some centres undefined) was read as PMI activator 1.1, ROMK primary 0.12, Cl transport mod -0.11, ABCB1 inh 0, PMI act hi M6P 1.1 and ABCG2 inh 2.
For S=C(Nc1ccccc1)Nc1nc2ccccc2n1CCOc1ccccc1 the results were PMI activator 1, ROMK primary 0.28, Cl transport mod 29*, ABCB1 inh 1, PMI act hi M6P 1, ABCG2 inh 8, KCC2 sec1 0.011*, KCC2 bumet counter 0.059*, KCC2 sec2 0.029, HEK counter1 0.017*, KCC2 retest ouab 0.036* and HEK293 Tl flux2 inconclusive.
Screening CN(C)CC/C=C1/c2ccccc2Sc2ccc(Cl)cc21 returned Cl transport mod 1.1.
Screening CCCNC(=O)c1cc2nc(-c3ccccc3)cc(C(F)(F)F)n2n1 returned PMI activator 1.1, ROMK primary 0.26, Cl transport mod 1.2, ABCB1 inh 1, PMI act hi M6P 1 and ABCG2 inh 5.
`CCn1c(-c2ccco2)n[nH]c1=S` gave PMI activator 0.8, ROMK primary 0.62, Cl transport mod 0.043, ABCB1 inh -1, PMI act hi M6P 0.9 and ABCG2 inh -2.
For O=C(COC(=O)c1cc([N+](=O)[O-])ccc1NCCO)c1ccccc1 the results were PMI activator 0.9, ROMK primary -0.59, Cl transport mod -3.2*, ABCB1 inh 1, PMI act hi M6P 0.7, ABCG2 inh 23, KCC2 sec1 0.0072, KCC2 bumet counter inconclusive, KCC2 sec2 0.023*, HEK counter1 0.0075, KCC2 retest ouab inconclusive and HEK293 Tl flux2 0.01.
